Measured values: ChEMBL document CHEMBL2406952, “Identification of vitamin d3-based hedgehog pathway inhibitors that incorporate an aromatic a-ring isostere” (ACS Med Chem Lett, 2013)
Calls of active or inactive are those of the source. No cut-off for these calls is given here.

Tests used:
[1] = target: T1, Vitamin D3 receptor (Mus musculus) (UniProt P48281); assay: Activation of VDR in mouse C3H10T1/2 cells assessed as upregulation of Cyp24A1 mRNA expression at 5 uM after 24 hrs by RT-PCR analysis relative to DMSO-treated control; type: cell-based; conditions: C3H 10T1/2
T1 sequence (whole entry): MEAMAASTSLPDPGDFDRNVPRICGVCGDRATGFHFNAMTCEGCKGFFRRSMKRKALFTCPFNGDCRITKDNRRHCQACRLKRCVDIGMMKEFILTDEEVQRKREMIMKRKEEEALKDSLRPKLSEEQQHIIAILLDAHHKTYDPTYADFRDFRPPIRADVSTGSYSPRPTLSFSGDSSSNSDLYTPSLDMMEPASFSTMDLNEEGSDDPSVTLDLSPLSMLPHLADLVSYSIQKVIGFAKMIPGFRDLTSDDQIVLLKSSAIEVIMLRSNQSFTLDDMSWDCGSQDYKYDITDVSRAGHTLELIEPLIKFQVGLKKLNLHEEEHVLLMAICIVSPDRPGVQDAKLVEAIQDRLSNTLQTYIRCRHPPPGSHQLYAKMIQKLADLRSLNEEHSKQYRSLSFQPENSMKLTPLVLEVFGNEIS
Procedure, shortened: (§1)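 Cyp24A1 mRNA normalized to ActinB and expressed relative to DMSO vehicle (set to 1.0). Cells treated for 24 h at 5 μM (some agents at 1 μM).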

[2] = Inhibition of Hedgehog signaling in mouse C3H10T1/2 cells assessed as downregulation of Gli1 mRNA expression at 5 uM after 24 hrs by RT-PCR analysis relative to 20(S)-hydroxycholesterol and 22(S)-hydroxycholesterol; type: cell-based; conditions: C3H 10T1/2
Procedure, shortened: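 Endogenous Gli1 mRNA measured after 24 h at 5 μM and normalized to ActinB with DMSO vehicle set to 1.0. Cells stimulated with 20(S)-hydroxycholesterol plus 22(S)-hydroxycholesterol (5 μM each) define 100% pathway activity, and the analogue effect is given as % of this level.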

[3] = target: T2, Vitamin D3 receptor (Homo sapiens) (UniProt P11473); assay: Binding affinity to human VDR by fluorescence polarization assay
T2 sequence (whole entry): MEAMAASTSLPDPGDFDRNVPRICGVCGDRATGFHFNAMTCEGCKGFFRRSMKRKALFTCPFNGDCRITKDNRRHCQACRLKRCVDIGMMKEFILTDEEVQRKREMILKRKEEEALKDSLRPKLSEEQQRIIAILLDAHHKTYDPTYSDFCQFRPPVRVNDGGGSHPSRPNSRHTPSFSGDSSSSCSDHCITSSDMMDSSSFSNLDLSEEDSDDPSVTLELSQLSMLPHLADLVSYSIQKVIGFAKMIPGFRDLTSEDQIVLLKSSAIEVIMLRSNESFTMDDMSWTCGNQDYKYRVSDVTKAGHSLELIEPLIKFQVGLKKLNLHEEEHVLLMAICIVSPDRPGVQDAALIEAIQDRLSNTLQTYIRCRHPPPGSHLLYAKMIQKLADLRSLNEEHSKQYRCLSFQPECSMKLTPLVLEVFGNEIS
Procedure, shortened: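 Fluorescence polarization competition kit with full-length human VDR and a tight-binding fluorescent VDR ligand, run per manufacturer's instructions. Compounds tested at 50 and 100 μM, with calcitriol as positive control for binding.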

[4] = target: T1, Vitamin D3 receptor (Mus musculus); assay: Activation of VDR in mouse M210B4 cells assessed as upregulation of Cyp24A1 mRNA expression at 5 uM after 24 hrs by RT-PCR analysis relative to DMSO-treated control; type: cell-based; procedure, shortened: as §1
[5] = Inhibition of Hedgehog signaling in mouse ASZ001 cells assessed as downregulation of Gli1 mRNA expression after 48 hrs by RT-PCR analysis; type: cell-based; conditions: ASZ001, 48 h
Procedure, shortened: (§2)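 Gli1 mRNA dose-response after 48 h compound incubation, used to derive IC50 (μM). Each value comes from at least two separate experiments, each performed in triplicate.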

[6] = target: T2, Vitamin D3 receptor (Homo sapiens); assay: Activation of VDR in human HT-29 assessed as upregulation of Cyp24A1 mRNA expression after 6 hrs by Northern blotting analysis
[7] = Inhibition of Hedgehog signaling in mouse C3H10T1/2 cells assessed as downregulation of Ptch mRNA expression after 24 hrs by RT-PCR analysis; type: cell-based; conditions: for inhibition: C3H 10T1/2; for IC50: C3H 10T1/2, 24 h
Procedure, shortened: (§3)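 Oxysterol-stimulated cells (20(S)- plus 22(S)-hydroxycholesterol, 5 μM each) were treated with compound across a dose range for 24 h. Gli1 and Ptch mRNA were normalized to ActinB, and IC50 values were derived. VD3 was dosed up to 10 μM.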

[8] = Inhibition of Hedgehog signaling in mouse M210B4 cells assessed as downregulation of Ptch mRNA expression after 24 hrs by RT-PCR analysis; type: cell-based; conditions: M210B4, 24 h; procedure, shortened: as §3
[9] = Inhibition of Hedgehog signaling in human DaOY cells assessed as downregulation of Gli1 mRNA expression after 48 hrs by RT-PCR analysis; type: cell-based; procedure, shortened: as §2
[10] = target: T1, Vitamin D3 receptor (Mus musculus); assay: Activation of VDR in mouse ASZ001 cells assessed as upregulation of Cyp24A1 mRNA expression at 5 uM after 48 hrs by RT-PCR analysis relative to DMSO-treated control; type: cell-based
Procedure, shortened: (§4)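 Cyp24A1 mRNA measured after 48 h exposure to analogue and normalized to ActinB, expressed relative to DMSO vehicle-treated cells (set as 1.0). Single concentrations tested were 2.5, 5 or 10 μM.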

[11] = target: T2, Vitamin D3 receptor (Homo sapiens); assay: Activation of VDR in human DaOY cells assessed as upregulation of Cyp24A1 mRNA expression at 5 uM after 48 hrs by RT-PCR analysis relative to DMSO-treated control; type: cell-based; procedure, shortened: as §4
[12] = Inhibition of Hedgehog signaling in mouse M210B4 cells assessed as downregulation of Gli1 mRNA expression after 24 hrs by RT-PCR analysis; type: cell-based; conditions: M210B4, 24 h; procedure, shortened: as §3
[13] = Inhibition of Hedgehog signaling in mouse C3H10T1/2 cells assessed as downregulation of Gli1 mRNA expression after 24 hrs by RT-PCR analysis; type: cell-based; conditions: for inhibition: C3H 10T1/2; for IC50: C3H 10T1/2, 24 h; procedure, shortened: as §3
[14] = system: Daoy; assay: Downregulation of Gli1 mRNA expression in human DaOY cells at 2.5 uM relative to DMSO-treated control; type: functional
[15] = target: T2, Vitamin D3 receptor (Homo sapiens); assay: Activation of VDR in human DaOY cells assessed as upregulation of Cyp24A1 mRNA expression at 10 uM after 48 hrs by RT-PCR analysis relative to DMSO-treated control; type: cell-based; procedure, shortened: as §4
[16] = Inhibition of Hedgehog signaling in mouse ASZ001 cells assessed as downregulation of Gli1 mRNA expression at 10 uM after 48 hrs by RT-PCR analysis relative to control; values are per cent of control
[17] = target: T1, Vitamin D3 receptor (Mus musculus); assay: Activation of VDR in mouse M210B4 cells assessed as upregulation of Cyp24A1 mRNA expression at 1 uM after 24 hrs by RT-PCR analysis relative to DMSO-treated control; type: cell-based
Procedure, shortened: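 M2-10B4 murine bone marrow stromal cells treated for 24 h at 1 μM; Cyp24A1 mRNA normalized to ActinB and expressed relative to DMSO vehicle, set to 1.0.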

[18] = target: T2, Vitamin D3 receptor (Homo sapiens); assay: Activation of VDR in human DaOY cells assessed as upregulation of Cyp24A1 mRNA expression at 2.5 uM after 48 hrs by RT-PCR analysis relative to DMSO-treated control; type: cell-based
Procedure, shortened: (§5)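 Cells exposed to compound for 48 h; Cyp24A1 mRNA expression measured and expressed relative to DMSO vehicle-treated cells, set as 1.0.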

[19] = Inhibition of Hedgehog signaling in mouse M210B4 cells assessed as downregulation of Gli1 mRNA expression at 10 uM after 24 hrs by RT-PCR analysis relative to 20(S)-hydroxycholesterol and 22(S)-hydroxycholesterol; type: cell-based
Procedure, shortened: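 M2-10B4 murine bone marrow stromal cells, Hh-responsive, treated for 24 h. Gli1 mRNA normalized to ActinB. Positive control 20(S)-hydroxycholesterol:22(S)-hydroxycholesterol (5 μM each) set as 100% pathway signaling. Values given as % of this level.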

[20] = target: T1, Vitamin D3 receptor (Mus musculus); assay: Activation of VDR in mouse ASZ001 cells assessed as upregulation of Cyp24A1 mRNA expression at =< 2.5 uM after 48 hrs by RT-PCR analysis; type: cell-based; procedure, shortened: as §5
[21] = target: T1, Vitamin D3 receptor (Mus musculus); assay: Activation of VDR in mouse ASZ001 cells assessed as upregulation of Cyp24A1 mRNA expression at 5 to 10 uM after 48 hrs by RT-PCR analysis; type: cell-based; procedure, shortened: as §5

| SMILES | fold change (FC) [1] | Gli1 mRNA level (% of OHC control) [2] [%] | Activity [3] [µM] | IC50 [5] [µM] | IC50 [9] [µM] | also measured |
| --- | --- | --- | --- | --- | --- | --- |
| CC(=O)c1cccc(C(=O)O[C@H]2CCC[C@]3(C)[C@@H]([C@H](C)CCCC(C)C)CC[C@@H]23)c1 | 1.6 | 77.5 | > 100 | – | – | – |
| O=C(O)c1cccc(O)c1 | 1.6 | 92.6 | > 100 | – | – | – |
| COc1cccc(C(=O)O[C@H]2CCC[C@]3(C)[C@@H]([C@H](C)CCCC(C)C)CC[C@@H]23)c1 | 1.3 | 104 | > 100 | – | – | – |
| CC(C)CCC[C@@H](C)[C@H]1CC[C@H]2[C@@H](OC(=O)c3cccc(O)c3)CCC[C@]12C | 22.2 | 1.9 | > 100 | 5.2 | 3.7 | fold change (FC) [4]: 1.2; Activity [6]: inactive; inhibition [7]: Dose-dependent effect; IC50 [7]: 1.1 µM; IC50 [8]: 1.7 µM; fold change (FC) [10]: 1.9; fold change (FC) [11]: 0.4; IC50 [12]: 1.1 µM; inhibition [13]: Dose-dependent effect; IC50 [13]: 0.74 µM |
| COC[C@H]1OC(=O)c2coc3c2[C@@]1(C)C1=C(C3=O)[C@@H]2CCC(=O)[C@@]2(C)C[C@H]1OC(C)=O [WORTMANNIN] | – | – | – | – | – | fold change (FC) [14]: 0.92 |
| O=C(CCCCCCC(=O)Nc1ccccc1)NO [VORINOSTAT] | – | – | – | – | – | fold change (FC) [14]: 1.51 |
| CC(C)CCC[C@@H](C)[C@H]1CC[C@H]2[C@@H](OC(=O)c3ccccc3)CCC[C@]12C | 1.2 | 105 | > 100 | > 10 | > 10 | fold change (FC) [15]: 0.6; fold change (FC) [10]: 1.1 |
| Cc1ccc(NC(=O)c2ccc(CN3CCN(C)CC3)cc2)cc1Nc1nccc(-c2cccnc2)n1 [IMATINIB] | – | – | – | – | – | fold change (FC) [14]: 0.98 |
| CC(C)CCC[C@@H](C)[C@H]1CC[C@H]2[C@@H](OC(=O)c3cccc(N)c3)CCC[C@]12C | 24.3 | 2.4 | > 100 | 7.1 | 9.2 | inhibition [7]: Dose-dependent effect; IC50 [7]: 4.5 µM; fold change (FC) [10]: 2.5; fold change (FC) [11]: 0.5; inhibition [13]: Dose-dependent effect; IC50 [13]: 2.8 µM |
| CS(=O)(=O)c1ccc(C(=O)Nc2ccc(Cl)c(-c3ccccn3)c2)c(Cl)c1 [VISMODEGIB] | – | – | – | 0.04 | 0.086 | IC50 [8]: 0.14 µM; IC50 [12]: 0.2 µM |
| CC(C)CCC[C@@H](C)[C@H]1CC[C@H]2[C@@H](OC(=O)c3cccc(Cl)c3)CCC[C@]12C | 1.2 | 107 | > 100 | – | – | – |
| CC(C)CCC[C@@H](C)[C@H]1CC[C@H]2[C@@H](O)CCC[C@]12C | 3.6 | 46.4 | – | > 10 | > 10 | IC50 [7]: 2.8 µM; level, % of control [16]: 65%; fold change (FC) [10]: 2.4; fold change (FC) [11]: 0.8; IC50 [13]: 3.1 µM |
| CC(C)CCC[C@@H](C)[C@H]1CC[C@H]2[C@@H](OC(=O)c3cccc(OCc4ccccc4)c3)CCC[C@]12C | 1 | 116 | > 100 | – | – | – |
| CNc1cccc(C(=O)O[C@H]2CCC[C@]3(C)[C@@H]([C@H](C)CCCC(C)C)CC[C@@H]23)c1 | 1.6 | 97.8 | > 100 | – | – | – |
| CC(C)CCC[C@@H](C)[C@H]1CC[C@H]2[C@@H](OC(=O)c3cccc(C(=O)O)c3)CCC[C@]12C | 6.7 | 40 | > 100 | – | – | – |
| CC1=C2C[C@H]3[C@@H](CC=C4C[C@@H](O)CC[C@@]43C)[C@@H]2CC[C@]12O[C@@H]1C[C@H](C)CN[C@H]1[C@H]2C [CYCLOPAMINE] | – | – | – | 0.66 | 0.16 | IC50 [8]: 0.43 µM; fold change (FC) [17]: 1.5; fold change (FC) [18]: 1; fold change (FC) [10]: 0.8; IC50 [12]: 0.8 µM |
| C=C1CC[C@H](O)C/C1=C/C=C1\CCC[C@]2(C)[C@@H]([C@H](C)CCCC(C)C)CC[C@@H]12 [CHOLECALCIFEROL] | 8340 | 35.7 | – | 2.1 | > 10 | fold change (FC) [4]: 274; inhibition [19]: 53%; IC50 [7]: 2.9 µM; IC50 [8]: > 10 µM; fold change (FC) [11]: 149; IC50 [12]: > 10 µM; Activity [20]: Active; Activity [21]: Active; IC50 [13]: 4.1 µM |
